Insulin prom act: TRM-6 insulin promoter activation | TRM-6 cells, insulin promoter eGFP reporter, imaging; plate-scaled: unstimulated 0, stimulated control 100 | activation, % at 2 µM | actives 0.81% (n = 130,000);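 active means activation at 2 µM above a set limit, confirmed on inspection of the cell images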;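 further: share of cells whose green reporter signal exceeds an intensity cutoff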
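Test system: human fetal islet-derived TRM-6 cells with tamoxifen-inducible insulin promoter–eGFP reporter. Compound dosing: 2 µM final, single concentration. Incubation: tamoxifen pre-incubation 15 h overnight, then compound exposure 48 h at 37 °C. Signal: fixed-cell fluorescence microscopy, eGFP plus Hoechst.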
Starred values were filed as active, the others as inactive. The sample as a whole holds a higher share of hits than the screen did.

For Cc1cc(NC(=O)COC(=O)c2oc3c(ccc4ccccc43)c2C)no1 the results were Insulin prom act 415*.
`COc1ccc(CSCC(=O)N/N=C/c2ccccc2O)cc1` gave Insulin prom act -75.
CC(C(=O)N1CCOCC1)N1C(=O)c2ccccc2C1=O (centres undefined) was read as Insulin prom act 282.
For COC(=O)c1[nH]c2ccccc2c1NC(=O)CN1CCN(c2cccc(OC)c2)C(C)C1 (centres undefined) the results were Insulin prom act -9.
`O=C(CNS(=O)(=O)c1ccccc1)Nc1ccc2c(c1)OCO2` gave Insulin prom act 0.
For O=C(NNC(=O)C1CCN(Cc2ccc(Cl)c(Cl)c2)CC1)c1cccs1 the results were Insulin prom act 9.
CCN(c1ccccc1)S(=O)(=O)c1ccc(C(=O)OC(C)C(=O)NCCC2=CCCCC2)cc1 (centres undefined) was read as Insulin prom act -5.
CCNc1c(NC(C)=O)c(=O)oc2ccccc12 was read as Insulin prom act 200*.
CCOc1ccc(-c2nnn(CC(=O)NCc3ccccc3)n2)cc1 was read as Insulin prom act -6.
For Cc1c(N(C(=O)CNC(=O)c2ccccc2)C2(C(=O)NC3CCCCC3)CCCCC2)c(=O)n(-c2ccccc2)n1C the results were Insulin prom act 147.
For COCc1ccc(CN2CCc3c([nH]c4ccccc34)C2C(C)(C)C)o1 (centres undefined) the results were Insulin prom act 231*.
CCOC(=O)C1(CC2CCCCO2)CCN(Cc2nc(C(C)C)cs2)CC1 (centres undefined) was read as Insulin prom act 375*.
Screening COc1ccc(OC)c(NC(=S)NCc2cccnc2)c1 returned Insulin prom act 7.
Cc1cccc(N2CCN(C(=O)c3ccc(Cl)c(S(=O)(=O)N4CCc5ccccc5C4)c3)CC2)c1C was read as Insulin prom act 0.
Screening O=C(CSc1ccc(-c2ccco2)nn1)Nc1ccccc1 returned Insulin prom act -75.
`COc1ccc(C(=O)c2c[nH]c(C(=O)NCCCN3CCOCC3)c2)cc1` gave Insulin prom act -8.
For CC(C)NC(=O)C1CCN(C(=O)C(C(=O)c2ccccc2)n2cc(Cl)ccc2=O)CC1 (centres undefined) the results were Insulin prom act 6.
CCOC(=O)c1cn(-c2nc(-c3ccc(Cl)c(Cl)c3)cs2)c2c(F)c(N3CCOCC3)c(F)cc2c1=O was read as Insulin prom act -10.
For O=C(CNC(=O)c1cccc(F)c1)OCC(=O)N1CCCc2ccccc21 the results were Insulin prom act -7.
`O=C(O)CN1C(=O)SC(Nc2ccc(Cl)cc2)C1=O` (centres undefined) gave Insulin prom act 0.
For O=C(CSCc1ccccc1)N1CCN(c2ccccc2)CC1 the results were Insulin prom act 118.
For Cc1ccnc(SCc2nc3ccccc3s2)n1 the results were Insulin prom act -8.
`CCOC(=O)c1sc(C)c(C(=O)NCC(C)(C)CN(C)C)c1N` gave Insulin prom act -3.
`Cc1cc2cc(CN3C(=O)c4ccccc4C3=O)ccc2[nH]1` gave Insulin prom act 0.
O=C(CSc1nnc(-c2n[nH]c3ccccc23)n1-c1ccccc1)Nc1ccccc1Cl was read as Insulin prom act 7.
`CC1CCCCN1C(=O)c1ccc(COc2ccc([N+](=O)[O-])cc2)o1` (centres undefined) gave Insulin prom act 380*.
`O=S(=O)(Cc1ccccc1)N1CCc2ccccc21` gave Insulin prom act 263.
For CC[n+]1c(C=C2C=C(C)OC(C)=C2)sc2ccccc21 the results were Insulin prom act 809*.
`CCOC(=O)/C=C1\NC(C)(C)Cc2cc(OC)c(OC)cc21` gave Insulin prom act -72.
CC(=O)N1CCN(c2ncnc3sc(-c4ccccc4)cc23)CC1 was read as Insulin prom act 4.
Screening Cc1cc(C)c(NC(=O)CSc2nnc(-c3ccncc3)n2Cc2ccco2)c(Cl)c1 returned Insulin prom act -3.
Screening COc1cc2c3nnc(-c4ccc(F)cc4)c-3cn(Cc3ccccc3F)c2cc1OC returned Insulin prom act 800*.
Screening CSCCC(NC(N)=O)C(=O)NCc1ccc(Cl)cc1 (centres undefined) returned Insulin prom act -8.
`COc1ccc(N2CCN(C(=O)CN(C)S(=O)(=O)c3cc(C)ccc3OC)CC2)cc1` gave Insulin prom act -6.
For COc1ccccc1NS(=O)(=O)c1ccc(N/N=C(\C)C(C)C)c([N+](=O)[O-])c1 the results were Insulin prom act -9.
For N#Cc1c(N2CCN(C(=O)c3ccco3)CC2)nc(-c2ccccc2)c2c1CCCC2 the results were Insulin prom act -71.
Cc1ccc(C(=O)Nc2cccc(C(=O)O)c2)cc1S(=O)(=O)N1CCCCC1 was read as Insulin prom act 0.
O=C(NCCc1ccccc1Cl)C1CCN(S(=O)(=O)c2cccs2)CC1 was read as Insulin prom act 7.
